Published values of several laboratories.
Each line is one published result; the experiments were not run side by side.
Observed: metabolic stability
Species: human

| Compound | sample | tested at | pH | half-life [min] |
| --- | --- | --- | --- | --- |
| O=c1c2cc(Cl)c(CO)cc2[nH]c(=S)n1Cc1cccnc1 | liver microsomes | 1 µM | pH 7.4 | 57.1 |
| O=C(O)Cc1ccccc1Nc1c(Cl)cccc1Cl | liver microsomes | 2 µM | pH 7.4 | 8.3 |
| Cc1ncsc1-c1ccc([C@H](CC(=O)N2CC3(C2)CN(c2ccc(C#Cc4ccc(C(=O)N5CCC(n6cc(-c7ccc8c(c7)CCN8C(=O)Cc7cccc(OC(F)(F)F)c7)c7c(N)ncnc76)CC5)cc4)cn2)C3)NC(=O)[C@@H]2C[C@@H](O)CN2C(=O)[C@@H](NC(=O)C2(F)CC2)C(C)(C)C)cc1 | hepatocytes | 1 µM |  | > 120 |
| CCN(CC)CCNC(=O)c1c(C)[nH]c(/C=C2\C(=O)Nc3ccc(F)cc32)c1C | liver microsomes | 1 µM |  | 24.3 |
| Cc1[nH]c(C)c(S(=O)(=O)Nc2ccc(C(F)(F)F)c(Cl)c2)c1C(=O)N(C)C | liver microsomes |  |  | 8.7 |
| O=c1c2c([nH]c3cc(Oc4ccc(OC(F)(F)F)cc4)ccc13)CCCC2 | liver microsomes | 1 µM | pH 7.4 | 26.8 |
| Cc1[nH]c(C)c(S(=O)(=O)Nc2ccc(C(F)(F)F)c(Cl)c2Cl)c1C(=O)N1CCC(F)(F)C1 | liver microsomes |  |  | 94 |
| OCc1ccc(-c2nn(Cc3ccccc3)c3ccccc23)o1 | hepatocytes |  |  | 6.6 |
| CC(C)C(=O)OCc1cc2[nH]c(=S)n(Cc3cccnc3)c(=O)c2cc1Cl | liver microsomes | 1 µM | pH 7.4 | < 5 |
| Cc1c(C)n(Cc2cccc(OC(C)(C)C(=O)O)c2)c2ccc(C(=O)N[C@@H](C)c3ccc(C(C)(C)C)cc3)cc12 | liver microsomes |  |  | > 60 |
| CCOc1ccc(Nc2c3c(nc4ccccc24)CCC3)cc1 | liver microsomes | 0.5 µM |  | 47 |
| Cc1cc2c(C(=O)O)cccc2n1-c1nc2c(c(NCc3ccccc3)n1)CCCN2 | liver microsomes | 1 µM | pH 7.4 | > 120 |
| COc1ccc(Cn2cc(CO[C@@H]3O[C@H]4[C@H](OC[C@H]4O)[C@H]3O)nn2)cc1 | liver microsomes |  |  | 120 |
| O=c1c2c([nH]c3cccc(Oc4ccc(OC(F)(F)F)cc4)c13)CCCC2 | liver microsomes | 1 µM | pH 7.4 | 12.7 |
| O=c1c2cc(Cl)ccc2[nH]c(=S)n1Cc1ccc(-c2nnn[nH]2)nc1 | liver microsomes | 1 µM | pH 7.4 | > 186 |
| CN1CCC(Oc2ccc3c(=O)c4c(F)cc(Cl)cc4[nH]c3c2)CC1 | liver microsomes | 1 µM | pH 7.4 | 55.7 |
| Cc1ccc(OCC(=O)N[C@@H](Cc2c[nH]c3ccccc23)C(=O)OC(C)C)cc1 | liver microsomes | 20 mM |  | 352 |
| CCCN(CCC)CCNc1ccc2c(=O)c3c([nH]c2c1)CCCC3 | liver microsomes | 1 µM | pH 7.4 | > 60 |
| O=C(N1CCCCC1)C12CC(c3ccccc3)(C1)C2 | liver microsomes | 2 µM | pH 7.4 | 70.2 |
| O=c1c2c([nH]c3cc(Oc4ccc(OC(F)(F)F)cc4)c(F)cc13)CCCC2 | liver microsomes | 1 µM | pH 7.4 | 19.1 |
| Cc1ccc2[nH]c(=S)n(Cc3cccnc3)c(=O)c2c1 | liver microsomes | 1 µM | pH 7.4 | 10.6 |
| CN(C)CCOc1ccc2c(=O)c3c([nH]c2c1)CCCC3 | liver microsomes | 1 µM | pH 7.4 | > 60 |
| C=CCn1c(=O)c2cnc(Nc3ccc(N4CCN(C)CC4)cc3)nc2n1-c1ccc2c(n1)[C@@](O)(CC)CC2 | liver microsomes |  |  | 23 |
| O=c1c2c([nH]c3cc(OC(F)(F)F)ccc13)CCCC2 | liver microsomes | 1 µM | pH 7.4 | 8.01 |
| O=C1c2ccccc2C(=O)N1CCCN1CCN(C(c2ccc(F)cc2)c2ccc(F)cc2)CC1 | liver microsomes | 100 ng/mL |  | 10.2 |
| CCCN(CCC)CCOc1ccc2c(=O)c3c([nH]c2c1)CCCC3 | liver microsomes | 1 µM | pH 7.4 | > 60 |
| NC(=NCCC[C@@H](C(=O)NCc1ccccc1)n1cc(-c2ccc(-c3ccccc3)cc2)nn1)c1ccc([N+](=O)[O-])o1 | liver microsomes |  |  | 29 |
